Here are results for 167 variants from the RNAGym collection of RNA variant scans (doi:10.1126/science.aae0568).

First the molecules themselves.
B1: tRNA (parent)
chain: GUUCCGUUGGCGUAAUGGUAACGCGUCUCCCUCCUAAGGAGAAGACUGCGGGUUCGAGUCCCGUACGGAACG

Variants at the floor of the assay were thinned out. Where only a bound is given, the exact number is not on record here.

The variants in the data set derive from B1. Put plainly: yeast fitness relative to wild type (ratio to wild type); higher = fitter; tRNA-Arg(CCU), competitive growth, 37 C, YPD. In a few lines:
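Amplicons of the tRNA-Arg(CCU) gene were sequenced, 100-nucleotide paired-end, from the start population and from each end population of a pooled yeast competition. The competition, in six parallel replicates, lasted 24 hours in YPD at 37°C. Fitness relative to wild type was calculated from changes in genotype frequencies. Genotypes had to have ≥ 100 starting reads, and estimates < 0.5 were set to 0.5.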
Consider U2C G50A G68C, for which the yeast fitness was 0.556.

U2G A20U C34A C55G C66A: the yeast fitness was not above 0.5.

For U2C U3C C34U A40U C55U A65G, the yeast fitness is not above 0.5.

For the variant U2G A15C U47G A69C, the yeast fitness was not above 0.5.

Turning to U2C U8C G23C C31G C33U A42G G52C G58C, the yeast fitness was not above 0.5.

U2C U13A C27G C33A G48A G51C: the yeast fitness was not above 0.5.

Turning to U2G A21G A57C, the yeast fitness is not above 0.5.

With U2C U16C C27G, the yeast fitness is 0.669.

U2C U32A C61A A65G: the yeast fitness was not above 0.5.

For the variant U2G A15C A36C A69U A70G, the yeast fitness was not above 0.5.

With U2C U19A C30U G38C, the yeast fitness amounted to 0.54.

Turning to U2C U13C A20G U28C A40G, the yeast fitness turned out to be 0.679.

In the case of U2G A20G C22A A40C C46G G48A C49U, the yeast fitness was not above 0.5.

Regarding U2C U13A U54C C66U, the yeast fitness is not above 0.5.

Turning to U2G A20C G44A A45G, the yeast fitness is 0.712.

On to U2G A14G C29G A37U C62G C66U, for which the yeast fitness was not above 0.5.

U2G A21G A65G: the yeast fitness came to 0.663.

Turning to U2C U8C A42C, the yeast fitness came out at 0.676.

Take U2C U54C C62U: the yeast fitness came to 0.571.

For U2C G50A, the yeast fitness turned out to be 0.878.

For the variant U2C G50C G51A C55U, the yeast fitness was found to be 0.582.

As for U2C G63C G68C, the yeast fitness came to 0.572.

For U2C U32C, the yeast fitness was determined as 0.973.

Take U2C U26C A36G: the yeast fitness is not above 0.5.

As for U2C U13C C22G U26A, the yeast fitness was not above 0.5.

For the variant U2C U28A G44U, the yeast fitness was not above 0.5.

Consider U2G A21C C22G A45G G51A, for which the yeast fitness amounted to 0.697.

As for U2C U19C A45C C55U, the yeast fitness was not above 0.5.

Regarding U2C U13A G39C C60G A70U, the yeast fitness is 0.537.

Regarding U2C U32A A65C, the yeast fitness is not above 0.5.

In the case of U2C U19G G68A, the yeast fitness is 0.559.

For U2C U26A, the yeast fitness was determined as 0.918.

Turning to U2C U3C C34U C55A, the yeast fitness is not above 0.5.

U2C U28C C34U U64A A65U: the yeast fitness turned out to be 0.735.

Consider U2C U8C C34A A42C C49A, for which the yeast fitness is not above 0.5.

In the case of U2C U3G G10A A69C, the yeast fitness is not above 0.5.

In the case of U2C G67A A70U, the yeast fitness turned out to be 0.67.

Regarding U2C G67A, the yeast fitness is 0.911.

On to U2C U3C U19A C61A, for which the yeast fitness is not above 0.5.

U2G A15C G50A: the yeast fitness was not above 0.5.

As for U2G A14G, the yeast fitness worked out at 0.713.

Regarding U2C U8G A14G U32G U35A, the yeast fitness is not above 0.5.

For U2G A14U U28A, the yeast fitness is not above 0.5.

As to U2G A15C C24U, the yeast fitness was determined as 0.591.

For U2C U19C A37G C49A A69C, the yeast fitness is not above 0.5.

Take U2C U16G C66A: the yeast fitness was not above 0.5.

For the variant U2G A15C A36C, the yeast fitness was determined as 0.649.

On to U2C U13C C22G U26A C31U A42C G50C, for which the yeast fitness was not above 0.5.

Take U2C U8A A36U: the yeast fitness is not above 0.5.

As for U2C U8G C11U C24U A37U C66A, the yeast fitness was not above 0.5.

For U2G A21C C22G, the yeast fitness is 0.541.

For the variant U2G A21C C22U, the yeast fitness is 0.575.

U2C U3A U19G G44C: the yeast fitness came to 0.591.

Take U2C U19C A69C: the yeast fitness was determined as 0.708.

In the case of U2C U19C A57C, the yeast fitness was 0.642.

U2G A14C A69C: the yeast fitness is not above 0.5.

In the case of U2G A14C C33A C46G, the yeast fitness was not above 0.5.

With U2C U13C C22G C24U C61A, the yeast fitness was not above 0.5.

As for U2C U47C A70U, the yeast fitness amounted to 0.808.

Turning to U2C G63C C66U, the yeast fitness is not above 0.5.

For U2C U16C A36G, the yeast fitness is not above 0.5.

With U2G A14U A20G C33G C61U A70C, the yeast fitness is not above 0.5.

With U2C U7A C31A C66G, the yeast fitness was not above 0.5.

Regarding U2C G56A, the yeast fitness stood at 1.02.

Take U2C U28A A70G: the yeast fitness was not above 0.5.

As for U2C U28A G56A, the yeast fitness is not above 0.5.

Turning to U2C U32C U35A G56A, the yeast fitness was not above 0.5.

On to U2C U13C G44C G58A, for which the yeast fitness turned out to be 0.59.

As to U2C U19C A37G, the yeast fitness was not above 0.5.

Regarding U2C U19C, the yeast fitness worked out at 0.897.

For U2C U19G, the yeast fitness is 0.867.

On to U2C U26G A65G, for which the yeast fitness was found to be 0.712.

Regarding U2C G58A, the yeast fitness was found to be 0.893.

As to U2C U35A U47A C49U C55U C66U, the yeast fitness is not above 0.5.

Regarding U2G A14C A42C C49U A65G A70U, the yeast fitness was found to be 0.533.

For the variant U2C U16A A70C, the yeast fitness worked out at 0.676.

Take U2C U13G G67U: the yeast fitness was not above 0.5.

For U2G A15U U47A C62A, the yeast fitness was not above 0.5.

On to U2C U26C G48A, for which the yeast fitness was determined as 0.663.

In the case of U2C U16A, the yeast fitness worked out at 0.971.

Take U2G A15G G17A G52C A65G: the yeast fitness came out at 0.558.

For U2G A20G C22A A40C C46G G48A C49U G63A, the yeast fitness is not above 0.5.

As to U2C U8C, the yeast fitness stood at 0.965.

As to U2C U16C A36G C55U, the yeast fitness is not above 0.5.

On to U2C U19C G50A, for which the yeast fitness is 0.593.

On to U2G A15U U35G U53G, for which the yeast fitness is not above 0.5.

With U2C U8C C34A A42C G68C, the yeast fitness was not above 0.5.

On to U2C U54C, for which the yeast fitness was 0.873.

With U2C U54G, the yeast fitness was 0.657.

For the variant U2C U19G C60A, the yeast fitness amounted to 0.528.

With U2C U53G, the yeast fitness turned out to be 0.598.

As to U2C U47G, the yeast fitness worked out at 0.626.

U2C U47C: the yeast fitness worked out at 0.977.

In the case of U2C U16G G56C, the yeast fitness is not above 0.5.

In the case of U2C U19C C49U A57C, the yeast fitness is not above 0.5.

In the case of U2G A15C A37G A43U, the yeast fitness is not above 0.5.

U2C U8C G44A U53C A70U: the yeast fitness is not above 0.5.

In the case of U2C G50A G51A, the yeast fitness came to 0.511.

In the case of U2C U13C C27A G58C G63C, the yeast fitness is not above 0.5.

U2C U8G A20G U32G U35A: the yeast fitness was not above 0.5.

Regarding U2C U8G C31G A42C G56A C61G, the yeast fitness is 0.507.

For the variant U2C U7A G68A, the yeast fitness was not above 0.5.

Consider U2G A20G, for which the yeast fitness amounted to 0.901.

For U2C U28A U54C, the yeast fitness is 0.543.

Regarding U2C U32A C46U, the yeast fitness stood at 0.603.

For the variant U2C U16A A42G, the yeast fitness was found to be 0.649.

For U2C U35A C55A, the yeast fitness is not above 0.5.

In the case of U2C U8C A21U C29U G39A G51C C60U C66G, the yeast fitness was not above 0.5.

For the variant U2C U13C A14G C22G U26A, the yeast fitness was not above 0.5.

Consider U2C G52A, for which the yeast fitness worked out at 0.75.

Take U2C U7A U35A G56A: the yeast fitness was not above 0.5.

In the case of U2C U35A G56A, the yeast fitness was 0.576.

Turning to U2C U3A U26C U53C, the yeast fitness is not above 0.5.

In the case of U2G A14G A15U G25C C49U, the yeast fitness is not above 0.5.

As for U2C U28C C55A, the yeast fitness is not above 0.5.

With U2G A15C A43G, the yeast fitness was not above 0.5.

Regarding U2C U64C G68A, the yeast fitness is 0.578.

With U2G A20U G25C C49G A65C A70U, the yeast fitness is not above 0.5.

For the variant U2G A15G G17A C29G A40U C61U C66U, the yeast fitness is not above 0.5.

For the variant U2C U8A G17C G38A G56C C61A, the yeast fitness is not above 0.5.

Turning to U2C U35C A69C, the yeast fitness is not above 0.5.

With U2G A15U C62G, the yeast fitness was not above 0.5.

For the variant U2C U59C, the yeast fitness turned out to be 0.996.

In the case of U2G A20C C33A, the yeast fitness was not above 0.5.

Take U2G A20U U32A C46G: the yeast fitness is not above 0.5.

Consider U2G A15G G17A, for which the yeast fitness was not above 0.5.

Regarding U2G A15C C49U, the yeast fitness was 0.563.

Turning to U2C U32C A40C G48A, the yeast fitness worked out at 0.551.

U2C U35G A40C C62G C66G: the yeast fitness is not above 0.5.

For the variant U2C U3A C24A C27U A42G G56C C66U, the yeast fitness was not above 0.5.

For U2G A14U A20G C33G A70C, the yeast fitness is not above 0.5.

In the case of U2C U16G A70G, the yeast fitness stood at 1.06.

In the case of U2G A15C C24U C55U A65G, the yeast fitness is not above 0.5.

As to U2C G58A C62G, the yeast fitness was determined as 0.597.

For the variant U2G A20U A43U, the yeast fitness was determined as 0.594.

In the case of U2G A21G, the yeast fitness was 0.917.

For U2C U7C G23A, the yeast fitness came out at 0.592.

Take U2C U13A G18A A42G: the yeast fitness is not above 0.5.

With U2C G51A C62G C66U, the yeast fitness is not above 0.5.

U2C U16A G63A: the yeast fitness was 0.705.

U2C G51A A69U: the yeast fitness is not above 0.5.

As for U2C U3C C34U A65G, the yeast fitness is not above 0.5.

Consider U2G A21C A45G, for which the yeast fitness came out at 0.54.

Consider U2G A21G A69C, for which the yeast fitness was found to be 0.501.

As to U2C U32G C34U A57G, the yeast fitness was not above 0.5.

With U2C G63C, the yeast fitness was found to be 0.747.

Take U2C U13C G41A: the yeast fitness was 0.602.

For the variant U2C U8A G17C G38A, the yeast fitness is not above 0.5.

Take U2G A14G C62G A70U: the yeast fitness is not above 0.5.

As to U2C U26G G38C, the yeast fitness was not above 0.5.

On to U2G A21C C46G C49G, for which the yeast fitness was not above 0.5.

Consider U2C U26C C27G U28A A43U, for which the yeast fitness is not above 0.5.

Turning to U2C U16G G51A, the yeast fitness was determined as 0.588.

Regarding U2C U3C C5U C34U, the yeast fitness was not above 0.5.

Consider U2G A14G C29G A37U, for which the yeast fitness is not above 0.5.

For the variant U2C U35C U47C, the yeast fitness was determined as 0.788.

U2C U8G U32G U35A C55U G58A: the yeast fitness was not above 0.5.

As for U2C U7G C33U C55A, the yeast fitness is not above 0.5.

Consider U2G A14G C22U C24G A69C, for which the yeast fitness was not above 0.5.

Consider U2C U3C C34U C62G G63A, for which the yeast fitness is not above 0.5.

U2G A14C A57U A69U: the yeast fitness was not above 0.5.

Take U2G A15G G17A G52C C66A: the yeast fitness was not above 0.5.

As for U2C U3C C34U G68C, the yeast fitness was not above 0.5.

U2C G68A: the yeast fitness came out at 0.762.

For U2C G68C, the yeast fitness came out at 0.963.

As to U2G A14U A20G C33G G67U A69C, the yeast fitness was not above 0.5.

In the case of U2G A14C C27U U35A A57G C66U, the yeast fitness is not above 0.5.
